Experimental data: PMC5912898 (Nature chemical biology, 2017)
pIC50: −log10 of the molar value. Read-outs that look alike come from different tables or passages of the source.

Key:
[1] = tested on: MOLT4 cells; assay: Annexin V flow cytometry of apoptotic cells; format: cell-based, human; details: 250 nM, without washout
Summary of the method: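 MOLT4 cells were exposed to 250 nM test compound for 6 h, then either washed three times with media or left in compound, and collected 24 h later. Cells were PBS-washed, stained with FITC annexin V in HEPES/NaCl/CaCl₂ binding buffer (pH 7.4) at room temperature, and propidium iodide was added just before flow cytometry. Results are means ± s.d. of 3 biological replicates.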

[2] = molecular target: CDK6 (Homo sapiens, UniProt Q00534); assay: Kinativ live cell chemical proteomics; format: cell-based; details: live cell treatment, 0.25μM
Chain of CDK6 (Q00534 whole entry): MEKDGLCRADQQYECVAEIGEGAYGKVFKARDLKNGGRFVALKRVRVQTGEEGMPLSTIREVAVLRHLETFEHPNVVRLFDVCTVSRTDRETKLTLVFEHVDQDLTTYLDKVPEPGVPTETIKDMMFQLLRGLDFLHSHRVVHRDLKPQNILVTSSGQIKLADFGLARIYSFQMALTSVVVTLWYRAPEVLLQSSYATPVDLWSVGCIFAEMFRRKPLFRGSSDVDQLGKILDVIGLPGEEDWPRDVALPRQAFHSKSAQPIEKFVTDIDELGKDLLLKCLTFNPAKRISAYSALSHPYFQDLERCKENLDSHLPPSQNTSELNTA

[3] = tested on: PCTAIRE1,PCTAIRE3; assay: Kinativ live cell chemical proteomics; format: cell-based, human; details: live cell treatment, 0.25μM
[4] = tested on: MOLT4 cells; assay: Proliferation assay; format: cell-based, human; details: for pIC50: read-out: proliferation IC50
[5] = molecular target: CDK9/CycT1 (Homo sapiens, UniProt P50750); assay: Adapta Eu in vitro kinase assay; format: biochemical
Chain of CDK9/CycT1 (P50750 whole entry): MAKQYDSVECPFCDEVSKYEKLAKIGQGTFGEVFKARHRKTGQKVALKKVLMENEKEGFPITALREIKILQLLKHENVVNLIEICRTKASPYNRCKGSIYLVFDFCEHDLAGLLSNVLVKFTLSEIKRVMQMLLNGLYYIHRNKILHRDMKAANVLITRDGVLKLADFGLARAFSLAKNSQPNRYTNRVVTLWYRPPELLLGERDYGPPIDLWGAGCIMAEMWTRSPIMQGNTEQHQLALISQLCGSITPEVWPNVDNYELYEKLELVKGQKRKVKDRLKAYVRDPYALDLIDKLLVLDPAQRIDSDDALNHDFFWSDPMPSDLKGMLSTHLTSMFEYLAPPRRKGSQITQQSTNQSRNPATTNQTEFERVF
Chain of CDK9/CycT1 (O60563 whole entry partner): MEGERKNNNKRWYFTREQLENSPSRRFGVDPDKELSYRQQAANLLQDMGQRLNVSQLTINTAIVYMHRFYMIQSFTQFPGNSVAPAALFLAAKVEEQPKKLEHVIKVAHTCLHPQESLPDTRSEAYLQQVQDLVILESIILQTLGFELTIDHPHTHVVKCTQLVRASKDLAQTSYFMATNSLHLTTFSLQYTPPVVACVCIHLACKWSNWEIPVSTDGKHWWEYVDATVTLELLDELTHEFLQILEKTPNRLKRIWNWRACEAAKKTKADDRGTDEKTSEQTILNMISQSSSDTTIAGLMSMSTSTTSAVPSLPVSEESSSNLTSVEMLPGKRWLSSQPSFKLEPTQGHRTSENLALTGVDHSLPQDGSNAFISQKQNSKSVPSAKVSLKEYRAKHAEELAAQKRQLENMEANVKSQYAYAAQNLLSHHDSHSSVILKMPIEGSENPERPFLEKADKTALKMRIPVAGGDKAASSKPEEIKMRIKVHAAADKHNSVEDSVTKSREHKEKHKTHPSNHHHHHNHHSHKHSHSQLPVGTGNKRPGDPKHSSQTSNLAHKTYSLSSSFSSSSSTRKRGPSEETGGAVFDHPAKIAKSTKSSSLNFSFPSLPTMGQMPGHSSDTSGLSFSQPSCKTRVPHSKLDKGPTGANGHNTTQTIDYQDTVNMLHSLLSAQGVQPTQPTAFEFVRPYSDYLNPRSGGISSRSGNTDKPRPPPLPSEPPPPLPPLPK

[6] = molecular target: T1, CDK9 (Homo sapiens, UniProt P50750); assay: Kinativ live cell chemical proteomics; format: cell-based; details: CRBN−/− MOLT4 cells, live cell treatment, 0.25μM
T1 sequence (P50750 whole entry): as the sequence (P50750 whole entry) above
Summary of the method: (§1)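 Test compound was applied to intact MOLT4 cells (CRBN−/− or wildtype). Cells were then sonicated in 50 mM HEPES pH 7.5, 150 mM NaCl, 0.1% Triton X-100 with phosphatase inhibitors, and cleared. Lysate was labelled with desthiobiotin-ATP acylphosphate probe (20 μM final) for 10 min. Samples were reduced and alkylated for LC-MS/MS, and % inhibition was calculated from integrated peak areas against DMSO controls.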

[7] = molecular target: T1, CDK9; assay: Kinomescan profiling; format: binding; details: 1μM
[8] = molecular target: CDK2 (Homo sapiens, UniProt P24941); assay: Bio-AT7519 pulldown target engagement; format: cell-based; details: wildtype and CRBN−/− MOLT4 cells, 6 hours, 1μM, 500nM or 250nM
[9] = molecular target: PCTAIRE2 (Homo sapiens, UniProt Q00537); assay: Kinativ live cell chemical proteomics; format: cell-based; details: live cell treatment, 0.25μM
Chain of PCTAIRE2 (Q00537 whole entry): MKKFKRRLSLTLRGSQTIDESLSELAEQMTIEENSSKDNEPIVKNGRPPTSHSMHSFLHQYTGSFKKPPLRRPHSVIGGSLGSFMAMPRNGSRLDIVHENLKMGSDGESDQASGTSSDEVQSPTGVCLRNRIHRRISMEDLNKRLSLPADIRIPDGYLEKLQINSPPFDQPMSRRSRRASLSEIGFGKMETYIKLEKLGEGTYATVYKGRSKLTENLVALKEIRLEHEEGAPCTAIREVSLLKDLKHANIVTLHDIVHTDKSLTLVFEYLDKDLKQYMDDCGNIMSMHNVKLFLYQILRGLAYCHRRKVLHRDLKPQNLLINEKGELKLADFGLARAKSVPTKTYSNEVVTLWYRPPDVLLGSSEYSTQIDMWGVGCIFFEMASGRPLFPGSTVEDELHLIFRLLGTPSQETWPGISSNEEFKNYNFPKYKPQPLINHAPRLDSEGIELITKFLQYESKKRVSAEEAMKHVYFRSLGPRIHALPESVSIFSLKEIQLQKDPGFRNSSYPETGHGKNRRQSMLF

[10] = molecular target: DYRK1B (Homo sapiens, UniProt Q9Y463); assay: Kinomescan profiling; format: binding; details: 1μM
[11] = tested on: MCL-1; assay: MCL-1 protein level by immunoblot; format: cell-based, human; details: wildtype MOLT4 cells, 250 nM time course
Summary of the method: (§2)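 Wildtype MOLT4 cells were treated with 250 nM test compound for the indicated times. They were lysed for 30 min on ice in RIPA buffer (pH 7.4) with protease and phosphatase inhibitors and nuclease. Lysates were clarified at 21,000g for 30 min at 4°C and protein measured by BCA. Blots were detected with infrared-labelled secondary antibodies.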

[12] = tested on: RNA Pol II CTD Serine 2 phosphorylation; assay: RNA Pol II CTD phosphorylation by immunoblot; format: cell-based, human; details: MOLT4 cells
Summary of the method: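 MOLT4 cells lysed on ice for 30 min in RIPA buffer (pH 7.4) with protease and phosphatase inhibitors and 2.5 U/mL nuclease. Lysate spun at 21,000g, 30 min, 4°C, and protein measured by BCA. Blots probed with anti-phospho-CTD Ser2 alongside total Pol II and tubulin. Infrared-labelled secondaries; blots imaged on Odyssey.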

[13] = molecular target: T2, CDK10 (Homo sapiens, UniProt Q15131); assay: Kinativ lysate chemical proteomics; format: binding; details: MOLT4 cell lysate, 1uM
T2 sequence (Q15131 whole entry): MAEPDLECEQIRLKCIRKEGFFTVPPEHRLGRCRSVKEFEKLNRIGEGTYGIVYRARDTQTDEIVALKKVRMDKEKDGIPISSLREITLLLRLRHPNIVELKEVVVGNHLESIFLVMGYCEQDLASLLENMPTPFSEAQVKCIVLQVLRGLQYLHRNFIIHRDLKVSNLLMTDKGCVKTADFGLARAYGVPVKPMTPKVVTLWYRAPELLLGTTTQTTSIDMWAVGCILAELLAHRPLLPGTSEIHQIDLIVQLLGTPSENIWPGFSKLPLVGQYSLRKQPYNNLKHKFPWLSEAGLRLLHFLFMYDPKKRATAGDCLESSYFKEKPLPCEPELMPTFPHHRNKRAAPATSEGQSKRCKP
Summary of the method: (§3)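 MOLT4 lysate (sonicated in HEPES pH 7.5/NaCl/Triton buffer, then gel-filtered) was incubated 15 min in duplicate with test compound added from a 100X DMSO stock, or with DMSO alone. Desthiobiotin-ATP acylphosphate probe (20 μM final) was then added for 10 min. Peptides were analysed by LC-MS/MS, and % inhibition was calculated as 1 − treated/control signal.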

[14] = molecular target: CDK7/CycH/MNAT1 (Homo sapiens, UniProt P50613); assay: Adapta Eu in vitro kinase assay; format: biochemical
Chain of CDK7/CycH/MNAT1 (P50613 whole entry): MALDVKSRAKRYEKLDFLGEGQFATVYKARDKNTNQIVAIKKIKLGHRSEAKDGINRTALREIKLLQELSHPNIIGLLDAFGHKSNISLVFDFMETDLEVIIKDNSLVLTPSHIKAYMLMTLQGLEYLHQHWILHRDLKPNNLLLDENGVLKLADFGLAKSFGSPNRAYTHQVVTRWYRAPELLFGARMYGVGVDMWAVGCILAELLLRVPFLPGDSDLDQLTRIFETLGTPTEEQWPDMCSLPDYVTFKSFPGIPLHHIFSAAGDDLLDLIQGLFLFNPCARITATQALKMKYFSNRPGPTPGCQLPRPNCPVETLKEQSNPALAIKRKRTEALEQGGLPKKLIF
Chain of CDK7/CycH/MNAT1 (P51946 whole entry partner): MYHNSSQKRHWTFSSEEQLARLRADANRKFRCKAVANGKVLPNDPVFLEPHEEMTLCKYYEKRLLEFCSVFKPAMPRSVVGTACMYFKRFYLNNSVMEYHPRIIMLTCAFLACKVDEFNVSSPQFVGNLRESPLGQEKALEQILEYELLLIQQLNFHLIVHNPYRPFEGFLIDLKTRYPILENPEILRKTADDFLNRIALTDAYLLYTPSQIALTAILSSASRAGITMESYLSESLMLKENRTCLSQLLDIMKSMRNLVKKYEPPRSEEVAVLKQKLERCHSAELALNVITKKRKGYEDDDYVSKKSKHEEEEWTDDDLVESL
Chain of CDK7/CycH/MNAT1 (P51948 whole entry partner): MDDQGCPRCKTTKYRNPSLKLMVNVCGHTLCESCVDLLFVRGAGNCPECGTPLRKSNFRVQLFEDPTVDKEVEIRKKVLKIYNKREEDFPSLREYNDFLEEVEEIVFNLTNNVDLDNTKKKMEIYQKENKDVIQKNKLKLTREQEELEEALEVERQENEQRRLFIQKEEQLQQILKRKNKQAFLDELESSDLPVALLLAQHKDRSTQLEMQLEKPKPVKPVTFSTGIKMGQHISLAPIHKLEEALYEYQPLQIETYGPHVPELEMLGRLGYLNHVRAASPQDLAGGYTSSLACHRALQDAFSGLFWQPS

[15] = tested on: panel of 468 kinases; assay: Kinomescan kinome selectivity profiling; format: binding; details: Kinomescan at 1μM
[16] = molecular target: T1, CDK9; assay: Bio-AT7519 pulldown target engagement; format: cell-based; details: 6 hours, 1μM, 500nM or 250nM
Summary of the method: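 Live wildtype or CRBN−/− MOLT4 cells were exposed to DMSO or test compound for 6 h, then PBS-washed and lysed (50 mM Tris-HCl pH 8.0, 150 mM NaCl, 1% NP-40, 5 mM EDTA, 1 mM DTT, protease/phosphatase inhibitors). Clarified lysate (input sampled) was rotated overnight at 4°C with 1μM biotinylated AT7519, then captured on streptavidin resin for 3 h at 4°C. Beads were washed ×5, boiled, and immunoblotted.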

[17] = tested on: MOLT4 cells; assay: Apoptosis by immunoblot; format: cell-based, human; details: wildtype MOLT4 cells, 250 nM
Summary of the method: as §2

[18] = tested on: PCTAIRE2,PCTAIRE3; assay: Kinativ live cell chemical proteomics; format: cell-based, human; details: live cell treatment, 0.25μM
[19] = molecular target: CDK7 (Homo sapiens, UniProt P50613); assay: Bio-AT7519 pulldown target engagement; format: cell-based; details: wildtype and CRBN−/− MOLT4 cells, 6 hours, 1μM, 500nM or 250nM
Chain of CDK7 (P50613 whole entry): as the sequence (P50613 whole entry) above

[20] = molecular target: GSK3A (Homo sapiens, UniProt P49840); assay: Kinativ live cell chemical proteomics; format: cell-based; details: live cell treatment, 0.25μM
Chain of GSK3A (P49840 whole entry): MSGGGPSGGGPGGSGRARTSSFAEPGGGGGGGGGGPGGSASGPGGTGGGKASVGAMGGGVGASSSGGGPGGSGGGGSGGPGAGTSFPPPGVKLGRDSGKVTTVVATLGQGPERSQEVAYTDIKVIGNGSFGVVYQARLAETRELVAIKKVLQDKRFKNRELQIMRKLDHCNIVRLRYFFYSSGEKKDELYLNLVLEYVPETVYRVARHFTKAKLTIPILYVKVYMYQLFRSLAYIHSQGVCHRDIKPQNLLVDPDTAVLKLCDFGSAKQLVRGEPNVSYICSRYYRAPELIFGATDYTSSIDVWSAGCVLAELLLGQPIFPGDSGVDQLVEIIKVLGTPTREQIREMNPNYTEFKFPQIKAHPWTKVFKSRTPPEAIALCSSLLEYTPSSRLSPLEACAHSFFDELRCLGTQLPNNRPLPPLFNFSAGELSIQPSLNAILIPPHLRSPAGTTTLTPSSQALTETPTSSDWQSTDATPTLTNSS
Summary of the method: as §1

[21] = molecular target: T1, CDK9; assay: Kinativ lysate chemical proteomics; format: binding; details: MOLT4 cell lysate, 1uM
Summary of the method: as §3

[22] = tested on: CDK7 mRNA; assay: qPCR of mRNA levels; format: cell-based, human; details: MOLT4 cells, 250nM, 8 hours
[23] = tested on: panel of eleven different leukemia cancer cell lines; assay: Proliferation in leukemia cell line panel; format: cell-based
[24] = tested on: CDK1 mRNA; assay: qPCR of mRNA levels; format: cell-based, human; details: MOLT4 cells, 250nM, 8 hours
[25] = tested on: CRBN−/− MOLT4 cells; assay: Proliferation assay; format: cell-based; details: Homo sapiens, MOLT-4, 72 h, read-out: proliferation IC50
Summary of the method: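 CRBN−/− MOLT4 cells were exposed to a range of test compound concentrations for 72 h. Viability was measured with CellTiter-Glo, and IC50 was derived by non-linear regression curve fitting.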

[26] = molecular target: T2, CDK10; assay: CDK10 degradation by immunoblot; format: cell-based; details: MOLT4 cells
Summary of the method: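 MOLT4 cells treated with test compound were lysed in RIPA buffer (pH 7.4) with protease and phosphatase inhibitors and nuclease for 30 min on ice. Lysates were clarified at 21,000g for 30 min at 4°C and quantified by BCA. CDK10 was immunoblotted and detected with infrared-labelled secondary antibodies.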

[27] = molecular target: CDK1/CycB (Homo sapiens, UniProt P06493); assay: Z'LYTE in vitro kinase assay; format: biochemical
Chain of CDK1/CycB (P06493 whole entry): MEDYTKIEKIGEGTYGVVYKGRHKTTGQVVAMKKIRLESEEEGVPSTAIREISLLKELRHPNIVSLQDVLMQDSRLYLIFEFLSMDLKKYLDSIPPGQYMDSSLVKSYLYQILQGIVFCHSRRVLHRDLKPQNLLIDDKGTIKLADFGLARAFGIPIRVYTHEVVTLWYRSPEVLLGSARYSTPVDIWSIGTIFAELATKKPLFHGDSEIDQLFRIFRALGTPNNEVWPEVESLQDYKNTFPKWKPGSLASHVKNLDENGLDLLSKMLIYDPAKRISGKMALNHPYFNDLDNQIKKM
Chain of CDK1/CycB (P14635 whole entry partner): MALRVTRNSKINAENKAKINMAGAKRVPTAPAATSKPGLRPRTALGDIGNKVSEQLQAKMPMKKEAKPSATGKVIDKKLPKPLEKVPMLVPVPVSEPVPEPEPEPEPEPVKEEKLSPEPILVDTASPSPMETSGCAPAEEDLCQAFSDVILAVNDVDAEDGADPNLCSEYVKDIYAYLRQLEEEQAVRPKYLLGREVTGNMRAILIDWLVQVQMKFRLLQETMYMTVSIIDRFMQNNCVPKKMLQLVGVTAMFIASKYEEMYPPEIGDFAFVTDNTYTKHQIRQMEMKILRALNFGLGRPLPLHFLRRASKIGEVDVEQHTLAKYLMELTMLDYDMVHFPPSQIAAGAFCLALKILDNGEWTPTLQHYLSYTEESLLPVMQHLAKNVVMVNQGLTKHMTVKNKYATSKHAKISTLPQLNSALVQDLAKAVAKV
Summary of the method: (§4)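 Inhibition of the recombinant cyclin-bound CDK complex was measured in a Z'LYTE kinase assay run by a contract service at the Km concentration of ATP.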

[28] = molecular target: T1, CDK9; assay: CDK9 degradation by immunoblot; format: cell-based
[29] = molecular target: CDK2/CycA (Homo sapiens, UniProt P24941); assay: Z'LYTE in vitro kinase assay; format: biochemical
Summary of the method: as §4

[30] = molecular target: T1, CDK9; assay: Multiplexed quantitative mass spectrometry-based proteomics; format: cell-based; details: MOLT4 cells, 250nM, 2 hours, 4512 proteins quantified
Summary of the method: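 MOLT4 cells (RPMI-1640, 10% FBS, 1% Pen/Strep, 37°C, 5% CO₂) exposed to 250nM test compound for 2 hours. Proteins labelled with 10plex TMT isobaric tags and run on an Orbitrap Fusion using SPS-MS3. Threshold of 2 peptides per protein. Log fold-change vs p-value plotted. n=3 biological replicates.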

[31] = wildtype and CRBN−/− MOLT4 cells
[32] = 6-hour treatment then compound washout

## COC[C@@H](C)NC1CCC(Nc2cc(-c3cccc(NCC4(C#N)CCOCC4)n3)c(Cl)cn2)CC1 (stereo partly drawn) [NVP-2]
[1]
  Annexin V positive cells: ~100%
[2]; CRBN−/− MOLT4 cells
  percent inhibited CDK6 (Lys2) labeling: −8.6%
[2]; Wildtype MOLT4 cells
  percent inhibited CDK6 (Lys2) labeling: −10%
[3]; CRBN−/− MOLT4 cells
  percent inhibited PCTAIRE1,PCTAIRE3 (Lys2) labeling: −5.2%
[3]; Wildtype MOLT4 cells
  percent inhibited PCTAIRE1,PCTAIRE3 (Lys2) labeling: −30.5%
[4]; wild-type MOLT4, 72 hours, CellTiter Glo
  pIC50: 8.05
[5]; read-out: IC50 CDK9/CycT kinase activity, Km ATP
  pIC50: > 9.29
[6]
  percent inhibited CDK9 (Lys2) labeling: ~63%
[7]
  Kinomescan inhibition of CDK9: greater than 99%
[8]
  CDK2 engagement (bio-AT7519 competition): unaffected
[9]; CRBN−/− MOLT4 cells
  percent inhibited PCTAIRE2 (Lys2) labeling: 10.3%
[9]; Wildtype MOLT4 cells
  percent inhibited PCTAIRE2 (Lys2) labeling: 8.1%
[10]
  Kinomescan inhibition of DYRK1B: greater than 99%
[11]
  MCL-1 protein level: MCL-1 loss was observed
[12]
  phosphorylation of RNA Pol II CTD Serine 2: inhibited in a concentration dependent manner
[13]
  CDK10 engagement in lysate: strongly engaged
[14]; read-out: CDK7 IC50, Km ATP
  pIC50: < 5.00
[15]
  S(1) score: 0.005
[16]; [31]
  CDK9 engagement (bio-AT7519 competition): engages CDK9 in wildtype and CRBN−/− MOLT4 cells at all concentrations tested
[17]
  time to induction of apoptosis (PARP and Caspase-3 cleavage): ≤ 4 h
[18]; CRBN−/− MOLT4 cells
  percent inhibited PCTAIRE2,PCTAIRE3 (Lys1) labeling: −15%
[18]; Wildtype MOLT4 cells
  percent inhibited PCTAIRE2,PCTAIRE3 (Lys1) labeling: −4.7%
[19]
  CDK7 engagement (bio-AT7519 competition): unaffected
[20]; CRBN−/− MOLT4 cells
  percent inhibited GSK3A (Lys2) labeling: 10%
[20]; Wildtype MOLT4 cells
  percent inhibited GSK3A (Lys2) labeling: 5.8%
[21]
  CDK9 engagement in lysate: strongly engaged

## CC(C)(C)c1cnc(CSc2cnc(NC(=O)C3CCNCC3)s2)o1 [SNS-032, N-[5-[[[5-(1,1-Dimethylethyl)-2-oxazolyl]methyl]thio]-2-thiazolyl]-4-piperidinecarboxamide]
[4]; Homo sapiens, MOLT-4, 72 h
  pIC50: 6.76
[12]
  phosphorylation of RNA Pol II CTD Serine 2: inhibited in a concentration dependent manner
[16]; [31]
  CDK9 engagement (bio-AT7519 competition): showed engagement
[17]
  time to induction of apoptosis (PARP and Caspase-3 cleavage): ≤ 4 h
[18]; CRBN−/− MOLT4 cells
  percent inhibited PCTAIRE2,PCTAIRE3 (Lys1) labeling: 75.4%

## CC(C)(C)c1cnc(CSc2cnc(NC(=O)C3CCN(CC(=O)NCCOCCOCCOCCNc4cccc5c4C(=O)N(C4CCC(=O)NC4=O)C5=O)CC3)s2)o1 (stereo not drawn) [THAL-SNS-032]
[22]
  CDK7 mRNA level relative to DMSO-treated: around 20%
[3]; CRBN−/− MOLT4 cells
  percent inhibited PCTAIRE1,PCTAIRE3 (Lys2) labeling: 11.4%
[3]; Wildtype MOLT4 cells
  percent inhibited PCTAIRE1,PCTAIRE3 (Lys2) labeling: 16.3%
[23]
  inhibition of proliferation compared to SNS-032: more potent inhibition of proliferation as compared to SNS-032
[4]; 250nM, 6 hours treatment then washout, 72 hours of growth
  viability after washout: more profound decrease in viability after washout compared to NVP-2 or SNS-032
[4]; Homo sapiens, MOLT-4, 72 h
  pIC50: 7.30
[24]
  CDK1 mRNA level relative to DMSO-treated: around 20%
[25]
  pIC50: 5.44
[5]
  pIC50: 8.40
[26]
  CDK10 degradation: partial degradation
[27]
  pIC50: 6.77
[11]
  MCL-1 protein level: loss of MCL-1
[12]
  phosphorylation of RNA Pol II CTD Serine 2: inhibited phosphorylation of Serine 2 in a concentration and time-dependent manner
[14]
  pIC50: 6.40
[28]; [32]
  time for CDK9 levels to return to baseline after washout: 36 h
  time of partial rebound of CDK9 levels after washout: ≤ 12 h
[28]; MOLT4 cells, 250 nM
  time to complete CDK9 degradation: 2 h
[28]; MOLT4 cells, 250nM time course
  persistence of CDK9 degradation: at least 24 hours
[28]; MOLT4 cells, 6-hour treatment
  concentration inducing complete CDK9 degradation: 250 nM
[28]; MOLT4 cells, 6 hours
  concentration at which CDK9 degradation decreases (hook effect): ≥ 5 µM
[29]
  pIC50: 7.21
[16]; CRBN−/− MOLT4 cells only
  CDK9 engagement (bio-AT7519 competition): little to no engagement
[17]
  time to induction of apoptosis (PARP and Caspase-3 cleavage): ≤ 4 h
[30]
  CDK9 abundance in proteome-wide analysis: most depleted protein out of 4512 proteins
[18]; CRBN−/− MOLT4 cells
  percent inhibited PCTAIRE2,PCTAIRE3 (Lys1) labeling: 16%
[18]; Wildtype MOLT4 cells
  percent inhibited PCTAIRE2,PCTAIRE3 (Lys1) labeling: 22.1%
